Measured values: publication PMC8923172 (Antimicrobial Agents and Chemotherapy, 2022)
Read-outs that look alike come from different tables or passages of the source. Marks after values point to notes of the source that are not given here. Residues, ends and D or L forms follow the SMILES beside them.

Tests used:
[1] = Single-dose i.v. pharmacokinetics in a vervet; format: in vivo, vervet/African green monkey (Chlorocebus aethiops sabaeus); details: 3 mg/kg single i.v. bolus, n=1
How it was run: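 Adult male vervet given a single 3 mg/kg i.v. bolus of test compound. Blood was sampled at 0.5, 1, 4, 8, 24, 48, 72, 96, 120 and 192 h. Clarified plasma was diluted 1:10 into 5% formic acid-5% acetonitrile and quantified by UPLC with photodiode array detection. Noncompartmental analysis used nominal times; λz was fitted over up to the last four log-linear points.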

[2] = Coagulation in cynomolgus monkeys at the end of treatment; format: in vivo; details: median (IQR)
How it was run: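 GLP 10-day study in male and female cynomolgus monkeys (n = 3-5/sex/group) dosed once daily with 0 (placebo), 5, 10 or 15 mg/kg test compound by i.v. infusion over 60 ± 5 min. Hematology, serum chemistry and coagulation were taken at end of treatment and reported as median (IQR). Dose groups were compared by Kruskal-Wallis with Dunn's multiple comparison test.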

[3] = Serum biochemistry of rats at the end of treatment; format: in vivo, Sprague-Dawley rats; details: median (IQR)
[4] = for Cmax: 20-min i.v. infusion, n=12, estimate (SE); for AUCτ / λz: i.v. infusion, n=12, pooled

## CC[C@H](C)[C@@H]1NC(=O)[C@@H]2CSSC[C@H](NC(=O)[C@H](CCCNC(=N)N)NC(=O)[C@@H]3CSSC[C@H](NC1=O)C(=O)N[C@@H]([C@@H](C)O)C(=O)N[C@@H](CCCNC(=N)N)C(=O)NCC(=O)N[C@@H](Cc1ccccc1)C(=O)N3)C(=O)N[C@@H](CC(C)C)C(=O)N[C@H]1CSSC[C@H](NC(=O)[C@H](C(C)C)NC(=O)CNC(=O)[C@H](CCCNC(=N)N)NC(=O)[C@H](CCCNC(=N)N)NC1=O)C(=O)N[C@@H](CCCNC(=N)N)C(=O)N2 [RTD-1, Rhesus theta (θ) defensin-1] (HELM PEPTIDE1{G.F.C.R.C.L.C.R.R.G.V.C.R.C.I.C.T.R}$PEPTIDE1,PEPTIDE1,3:R3-16:R3|PEPTIDE1,PEPTIDE1,5:R3-14:R3|PEPTIDE1,PEPTIDE1,7:R3-12:R3|PEPTIDE1,PEPTIDE1,1:R1-18:R2$$$V2.0)
[1]
  AUCτ: 21,949 ng · h/mL
  CL: 2.27 mL/min/kg
  MRT: 4.71 h
  Vss: 0.639 L/kg
  λz: 0.204 h⁻¹
[2]; female, 5 mg/kg
  APTT: 22.40 (2.05) s
  Fibrinogen: 238.00 (40.50) mg/dL
  PT: 12.20 (0.25) s
[2]; female, 10 mg/kg
  APTT: 20.80 (0.55) s
  Fibrinogen: 294.00 (7.50) mg/dL
  PT: 11.80 (0.25) s
[2]; female, 15 mg/kg
  APTT: 22.60 (0.90) s
  Fibrinogen: 300.00 (57.00)^d mg/dL
  PT: 12.30 (0.50) s
[2]; male, 5 mg/kg
  APTT: 21.60 (0.80) s
  Fibrinogen: 306.00 (49.50) mg/dL
  PT: 12.00 (0.55) s
[2]; male, 10 mg/kg
  APTT: 21.10 (0.45) s
  Fibrinogen: 285.00 (22.50) mg/dL
  PT: 12.00 (0.25) s
[2]; male, 15 mg/kg
  APTT: 22.10 (1.65) s
  Fibrinogen: 336.00 (114.00) mg/dL
  PT: 12.25 (0.83) s
[3]; female, 5 mg/kg/day
  A/G: 2.1 (0.2)
  ALP: 92.0 (21.0) U/L
  ALT: 35.0 (7.0) U/L
  AST: 139.0 (35.0) U/L
  Albumin: 3.9 (0.3) g/dL
  CK: 792.0 (198.0) U/L
  Calcium: 9.8 (0.2) mg/dL
  Chloride: 105.0 (2.0) mmol/L
  Cholesterol: 55.0 (15.0) mg/dL
  Creatinine: 0.3 (0.0) mg/dL
  GGT: 0.0 (0.0) U/L
  Globulin: 1.8 (0.1) g/dL
  Glucose: 97.0 (16.0) mg/dL
  Phos: 7.3 (0.8) mg/dL
  Potassium: 4.9 (0.4) mmol/L
  Sodium: 143.0 (1.0) mmol/L
  T-Bil: 0.0 (0.0) mg/dL
  TP: 5.8 (0.5) g/dL
  Triglycerides: 25.0 (7.0) mg/dL
  Urea N: 20.0 (2.0) mg/dL
[3]; female, 10 mg/kg/day
  A/G: 2.2 (0.2)
  ALP: 109.5 (30.5) U/L
  ALT: 32.5 (6.0) U/L
  AST: 122.0 (14.3) U/L
  Albumin: 3.9 (0.1) g/dL
  CK: 473.5 (211.3) U/L
  Calcium: 10.0 (0.3) mg/dL
  Chloride: 105.0 (2.0) mmol/L
  Cholesterol: 55.0 (26.5) mg/dL
  Creatinine: 0.3 (0.0) mg/dL
  GGT: 0.0 (0.0) U/L
  Globulin: 1.8 (0.2) g/dL
  Glucose: 99.0 (5.5) mg/dL
  Phos: 7.1 (0.8) mg/dL
  Potassium: 5.1 (0.5) mmol/L
  Sodium: 142.5 (1.0) mmol/L
  T-Bil: 0.0 (0.0) mg/dL
  TP: 5.7 (0.4) g/dL
  Triglycerides: 26.0 (11.5) mg/dL
  Urea N: 21.0 (1.8) mg/dL
[3]; female, 20 mg/kg, day 2
  A/G: 3.0 (0.4)^c^,^d^,^e
  ALP: 142.0 (34.5)^d^,^e U/L
  ALT: 62.0 (28.5)^c^,^d^,^e U/L
  AST: 397.0 (345.5)^d^,^e U/L
  Albumin: 3.0 (0.6)^d^,^e g/dL
  CK: 1,506.0 (2,604.5) U/L
  Calcium: 10.3 (0.6)^c^,^d mg/dL
  Chloride: 104.0 (3.0) mmol/L
  Cholesterol: 52.0 (6.5) mg/dL
  Creatinine: 0.5 (0.2)^c^,^d^,^e mg/dL
  GGT: 4.0 (5.5)^c^,^d^,^e U/L
  Globulin: 1.0 (0.3)^c^,^d^,^e g/dL
  Glucose: 218.0 (70.0)^c^,^d^,^e mg/dL
  Phos: 9.3 (5.0) mg/dL
  Potassium: 4.9 (0.7) mmol/L
  Sodium: 141.0 (2.5)^c mmol/L
  T-Bil: 0.0 (0.0) mg/dL
  TP: 3.9 (0.8)^c^,^d^,^e g/dL
  Triglycerides: 106.0 (36.5)^c^,^d^,^e mg/dL
  Urea N: 20.0 (3.0) mg/dL
[3]; male, 5 mg/kg/day
  A/G: 2.2 (0.3)
  ALP: 212.0 (40.3) U/L
  ALT: 40.0 (9.8) U/L
  AST: 133.0 (34.0) U/L
  Albumin: 3.8 (0.0) g/dL
  CK: 765.5 (395.5) U/L
  Calcium: 9.8 (0.4) mg/dL
  Chloride: 104.5 (1.8) mmol/L
  Cholesterol: 70.5 (10.3) mg/dL
  Creatinine: 0.2 (0.1) mg/dL
  GGT: 0.0 (0.0) U/L
  Globulin: 1.7 (0.2) g/dL
  Glucose: 72.5 (16.3) mg/dL
  Phos: 8.5 (0.5) mg/dL
  Potassium: 5.2 (0.2) mmol/L
  Sodium: 144.0 (1.8) mmol/L
  T-Bil: 0.0 (0.0) mg/dL
  TP: 5.5 (0.2) g/dL
  Triglycerides: 37.0 (21.5) mg/dL
  Urea N: 16.5 (4.0) mg/dL
[3]; male, 10 mg/kg/day
  A/G: 2.4 (0.2)
  ALP: 212.5 (51.5) U/L
  ALT: 32.5 (4.5) U/L
  AST: 113.5 (16.8) U/L
  Albumin: 3.7 (0.2) g/dL
  CK: 612.5 (254.8) U/L
  Calcium: 9.7 (0.2) mg/dL
  Chloride: 105.0 (1.0) mmol/L
  Cholesterol: 66.0 (14.3) mg/dL
  Creatinine: 0.3 (0.1) mg/dL
  GGT: 0.0 (0.0) U/L
  Globulin: 1.6 (0.2) g/dL
  Glucose: 83.0 (6.8) mg/dL
  Phos: 8.6 (1.0) mg/dL
  Potassium: 5.1 (0.3) mmol/L
  Sodium: 144.0 (0.0) mmol/L
  T-Bil: 0.0 (0.0) mg/dL
  TP: 5.4 (0.3) g/dL
  Triglycerides: 29.0 (5.3) mg/dL
  Urea N: 19.0 (3.5) mg/dL
[3]; male, 20 mg/kg, day 2
  A/G: 2.7 (0.1)^c^,^d^,^e
  ALP: 232.0 (45.0) U/L
  ALT: 74.0 (38.0)^d^,^e U/L
  AST: 245.0 (100.0)^d^,^e U/L
  Albumin: 2.7 (0.0)^c^,^d^,^e g/dL
  CK: 707.0 (615.0) U/L
  Calcium: 9.4 (0.5)^d mg/dL
  Chloride: 101.0 (1.0)^c^,^d^,^e mmol/L
  Cholesterol: 67.0 (7.0) mg/dL
  Creatinine: 0.4 (0.1)^c^,^d^,^e mg/dL
  GGT: 0.0 (0.0) U/L
  Globulin: 1.0 (0.0)^c^,^d^,^e g/dL
  Glucose: 175.0 (35.0)^c^,^d^,^e mg/dL
  Phos: 9.3 (3.8) mg/dL
  Potassium: 5.1 (0.6) mmol/L
  Sodium: 140.0 (2.0)^c^,^d^,^e mmol/L
  T-Bil: 0.1 (0.2) mg/dL
  TP: 3.7 (0.1)^c^,^d^,^e g/dL
  Triglycerides: 193.0 (111.0)^c^,^d^,^e mg/dL
  Urea N: 28.0 (6.0)^c^,^d^,^e mg/dL
[4]; 5 mg/kg Day 1
  Cmax: 7,468 (1,202)^b ng/mL
  AUCτ: 14,956 ng · h/mL
  λz: 0.056 h⁻¹
[4]; 5 mg/kg Day 7
  AUCτ: 12,468 ng · h/mL
  λz: 0.104 h⁻¹
[4]; 5 mg/kg/day
  AUCτ on day 7 lower than AUC0-∞ on day 1: 22%
[4]; 10 mg/kg Day 1
  Cmax: 27,533 (1,419)* ng/mL
  AUCτ: 41,669 ng · h/mL
  λz: 0.148 h⁻¹
[4]; 10 mg/kg Day 7
  λz: 0.133 h⁻¹
[4]; 10 mg/kg/day
  AUCτ on day 7 lower than AUC0-∞ on day 1: 19%
[4]; 20 mg/kg Day 1
  Cmax: 35,400 (5,350)# ng/mL
  λz: 0.221 h⁻¹
[4]; all rats except one female at 10 mg/kg
  plasma levels during the recovery period (day 25): undetectable
[4]; single ascending dose
  increase in AUC0-∞ from 5 mg/kg to 20 mg/kg: 8 fold
